Source: publication PMC4861071 (Chemical communications (Cambridge, England), 2016)
Read-outs that look alike come from different tables or passages of the source.

Tests used:
[1] = test system: human renal Caki-1 cancer cell line; details: read-out: IC50 Caki-1; cisplatin dissolved in H2O; ref [24]; cited from earlier work
[2] = test system: non-tumorigenic human embryonic kidney cell lines HEK-293T; details: read-out: IC50 HEK-293T; cisplatin dissolved in H2O; ref [24]; cited from earlier work
[3] = test system: thioredoxin reductase (TrRx); test: Thioredoxin reductase activity in treated Caki-1 cells; assay type: cell-based, human; details: 5 µM, 24 hour incubation
How it was run: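 Caki-1 cells were incubated with 5 µM test compound or 0.1% DMSO vehicle for 5, 12 and 24 h. Endogenous thioredoxin reductase activity was then assayed in soluble whole-cell lysates. Percent inhibition is relative to vehicle-treated cells at 24 h.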

[4] = test system: human renal Caki-1 cancer cell line; test: Cell viability; assay type: cell-based; details: read-out: IC50 Caki-1; 72 h incubation; dissolved in 1% DMSO, diluted with water
How it was run: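 Growth inhibition measured by BluePresto assay in human renal Caki-1 cancer cells, run in parallel with human colon HCT 116 and DLD1 cancer lines and non-tumorigenic HEK-293T cells. Cells were exposed to test compound for 72 h. Compounds were dissolved in 1% DMSO and diluted with water before addition to the culture medium. Cisplatin reference was dissolved in water.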

plasmid (pBR322) DNA = details: cited from earlier work

| IC50 [4] [µM] | Compound | inhibition of thioredoxin reductase activity [3] [%] | further results |
| --- | --- | --- | --- |
| 27.1 ± 2 | CC(C)c1cccc(C(C)C)c1-n1ccn(-c2c(C(C)C)cccc2C(C)C)[c]1=[Au][Cl] [compound 1, [(IPr)AuCl]] | 17 |  |
| 35.6 ± 3.7 | [Ru(p-cymene)Cl2(η^1-dppm)] [compound 9] | 44 | interaction with plasmid DNA (plasmid (pBR322) DNA; ref [31]): weakly reduced supercoiling in plasmid DNA |

Continued, compound first:

| Compound | IC50 [4] [µM] | inhibition of thioredoxin reductase activity [3] [%] | further results |
| --- | --- | --- | --- |
| N.N.[Cl][Pt][Cl] [cisplatin] |  |  | IC50 [1]: 29 ± 4.11 µM; IC50 [2]: 3.27 ± 0.13 µM |
| [Ru(p-cymene)Cl2(μ-dppm)Au(IPr)]ClO4 [compound 13] | 5.2 ± 0.9 | 63 |  |
| [Ru(p-cymene)Cl2(μ-dppm)AuCl] [compound 7] |  |  | interaction with plasmid (pBR322) DNA (plasmid (pBR322) DNA; previously described compounds, ref [26]): lack of interaction |
